From PubChem BioAssay
core dimer inh = HCV core protein dimerization inhibition. TR-FRET GST/Flag-core106 dimerization, 1536-well. inhibition, % at 5 µM. actives 0.33% (n = 300,000). AID 1899;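 active = inhibition above the mean of all tested compounds plus 3 SD, set per screening campaign, cut at about 45% in these data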
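Material: Tagged HCV core106 pair (GST and Flag) | Amount: GST-core106 13.5 nM, Flag-core106 17 nM | Medium: KF-containing HEPES buffer, pH 7.45, DTT, CHAPS, BSA | Reagent: Eu donor and XL665 acceptor anti-tag antibodies | Schedule: 4 h at 22.5 °C | Technique: Time-resolved FRET, ex 340 nm, em 617 and 671 nm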
ZTA counter = blocks Epstein-Barr virus ZTA, an EBNA-1 counter-screen | AID 2234 | ZTA-DNA binding, fluorescence polarization | inhibition, % at 11 µM | P03206 | actives 0.15% (n = 320,000); in the data active = inhibition above about 33%
Target sequence (P03206 whole entry, looked up): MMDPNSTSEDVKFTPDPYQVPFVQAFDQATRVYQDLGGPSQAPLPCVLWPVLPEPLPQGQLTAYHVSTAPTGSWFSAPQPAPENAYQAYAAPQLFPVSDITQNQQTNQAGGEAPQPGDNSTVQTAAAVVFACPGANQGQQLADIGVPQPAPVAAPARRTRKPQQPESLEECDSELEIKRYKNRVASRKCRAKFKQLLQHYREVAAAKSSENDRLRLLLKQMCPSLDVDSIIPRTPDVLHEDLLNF
NS3 helicase inh = blocks Hepatitis C virus NS3 helicase unwinding. NS3 helicase DNA unwinding, Cy5 molecular beacon fluorescence. inhibition, % at 10.9 µM. actives 0.56% (n = 290,000). AID 1800;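 active = inhibition above the mean of all tested compounds plus 3 SD, set per campaign, cut at about 35% in these data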;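 note: 0% = DMSO wells and 100% = thioflavine S control wells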
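test system = hepatitis C virus NS3 helicase domain fragment enzyme | reagent = annealed dual-labelled DNA beacon duplex, ATP-started | times = 1 h at 25 °C | detection = Cy5 fluorescence, 0 and 60 min reads | read-out basis = percent inhibition from t60/t0 fluorescence ratio | control set = DMSO and thioflavine S | replication = one well per compound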
GPR7 antag = antagonists of human GPR7 (neuropeptides B/W receptor 1) | P48145 | GPR7-expressing cells, fluorescence antagonist assay | inhibition, % at 4.4 µM | actives 1.1% (n = 290,000) | AID 1861; in the data active = inhibition above about 16%, passing the limit was not always enough;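 note: cells stimulated with the agonist NPW; 0% = agonist with vehicle and 100% = vehicle without agonist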
Target sequence (P48145 whole entry, looked up): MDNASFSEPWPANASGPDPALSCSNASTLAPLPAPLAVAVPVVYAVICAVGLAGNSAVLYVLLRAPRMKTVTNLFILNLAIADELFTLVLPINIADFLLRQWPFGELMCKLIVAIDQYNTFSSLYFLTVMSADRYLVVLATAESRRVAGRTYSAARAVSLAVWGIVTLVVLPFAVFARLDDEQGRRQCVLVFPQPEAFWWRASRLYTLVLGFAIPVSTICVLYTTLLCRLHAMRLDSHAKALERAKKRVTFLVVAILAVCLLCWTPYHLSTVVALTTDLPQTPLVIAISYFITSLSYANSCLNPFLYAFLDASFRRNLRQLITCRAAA
EBNA-1 inh = blocks EBNA-1 binding to DNA; inhibition, % at 14.8 µM; actives 0.34% (n = 300,000); EBNA-1 DNA binding, fluorescence polarization; AID 1950; in the data active = inhibition above about 28%
EBV gp42 inh = inhibitors of Epstein-Barr virus glycoprotein 42 | Q1HVG2 | Fluorescence polarization binding assay, mP read-out | inhibition, % (tested at 21.74 µM) | actives 0.42% (n = 220,000) | AID 1085; in the data active = inhibition above about 50%
EBNA-1 inh conf = EBNA-1 (EBV) inhibition, confirmation. shares compounds with EBNA-1 inh. Recombinant EBNA-1 DBD, Cy5-DNA fluorescence polarization. inhibition, % at 14.8 µM. actives 35% (n = 830). AID 2292;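 active = mean inhibition across replicates above a set limit taken from the earlier primary screen, cut at about 28% in these data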;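 note: plate controls were EBNA-1 protein with DMSO for no effect and wells lacking EBNA-1 for full effect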
ZTA DNA inh trip = blocks Epstein-Barr virus ZTA in triplicate, EBNA-1 counter-screen; shares compounds with EBNA-1 inh; Zta-ZRE DNA binding, Cy5 fluorescence polarization; inhibition, % at 11.1 µM; 830 tested, under 10 active;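 active = mean inhibition over triplicates above a set limit taken from the primary EBNA-1 screen, cut at about 37% in these data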;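 note: purified full length Zta protein with Cy5 labeled ZRE DNA probe; 0% = Zta with DMSO and 100% = wells lacking Zta protein; inhibitors lower polarization by freeing the labeled DNA probe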
* = called active by the depositor; · = not tested or not shown. Rows were chosen to be rich in hits. Some 2.3% of all compounds tested hit in one or more screens of this group.

SMILES | core dimer inh | ZTA counter | NS3 helicase inh | GPR7 antag | EBNA-1 inh | EBV gp42 inh | EBNA-1 inh conf | ZTA DNA inh trip
Cc1cc(NC(=O)CSc2nc3ccccc3c(=O)n2Cc2ccc(F)cc2)no1 | 0.5 | -1.6 | 0.9 | -12.8 | 56.7* | -14.7 | 23.1 | 13.7
O=C(O)c1sccc1S(=O)(=O)N1CCOCC1 | · | -8.2 | · | · | · | · | · | ·
COc1cccc(N2CCN(S(=O)(=O)c3cc4c(cc3Cl)NC(=O)CO4)CC2)c1 | 20.2 | 12.4 | 10.1 | -0.6 | 31.9* | · | 20.9 | 3.1
CC(=O)c1cccc(NC(=S)N2CCN(CCN3C(=O)c4cccc5cccc(c45)C3=O)CC2)c1 | 1.3 | -3.4 | -0.7 | -3.9 | 33.9* | -11.3 | 19.1 | -15.3
Cc1ccc(NC(=O)CSc2ccc(-c3ccccn3)nn2)cc1F | 0.9 | 1.0 | -93.5 | -1.1 | 36.2* | · | 52.7* | 6.9
CCC[C@@H](CN[C@@H](CNC)C(C)C)NCCCCc1ccccc1 | -6.0 | -9.8 | -4.8 | 8.2 | 2.9 | · | · | ·
COc1ccc(NC(=O)CSc2nc3nc(C)cc(C)c3c(=O)[nH]2)cc1 | 0.8 | 27.8 | -3.6 | -6.9 | 60.6* | · | -14.5 | -6.9
COC(=O)c1ccc(C(=O)N2CCCC(Nc3ccc(F)c(F)c3)C2)cc1 (centres undefined) | -2.2 | 13.2 | -8.5 | -12.0 | 10.7 | · | · | ·
C#CCOCCOCCOCCNc1nc(N2CCN(C(=O)CCCCCCCCCCNC(=O)[C@H]([C@@H](C)CC)n3cc(CCCCN=C(N)N)nn3)CC2)nc(N2CCN(C(=O)CCCCCCCCCCNC(=O)[C@H](CO)n3cc(CCCCCN)nn3)CC2)n1 | 4.3 | 21.8 | · | · | 5.3 | · | · | ·
Cc1cccc(CNc2ccc(S(=O)(=O)N3CCCCC3)cc2)c1 | · | -3.3 | · | · | · | · | · | ·
CCc1nc(N[C@@H](Cc2c[nH]c3ccccc23)C(=O)O)c2oc3ccccc3c2n1 | -0.5 | 1.3 | 0.0 | 8.2 | -9.8 | 10.3 | · | ·
CCN1CCN(c2oc(COc3ccc(Cl)cc3)nc2C#N)CC1 | 5.2 | 7.3 | -13.0 | 0.4 | 7.7 | -9.8 | · | ·
O=C(NNC(=O)c1ccccc1C(=O)O)c1ccc(S(=O)(=O)N2CCCCC2)cc1 | · | · | -10.1 | 8.0 | · | · | · | ·
Cc1nc(-c2ccc(F)cc2)c(CC(=O)N2CCN(S(=O)(=O)c3cccc(F)c3)CC2)s1 | -5.4 | 0.7 | · | · | 6.7 | · | · | ·
Cc1cc(OCCNCCO)cc(C)c1Cl | -3.3 | 14.1 | -7.4 | -9.2 | 15.9 | -10.8 | · | ·
NS(=O)(=O)c1ccc(NC(=O)/C=C/c2cn(-c3ccccc3)nc2-c2cccc(Cl)c2)cc1 | -6.3 | 5.4 | -7.7 | -9.2 | 30.4* | -37.7 | 38.5* | 9.3
Cc1csc(NC(=O)COc2ccc3c(C)cc(=O)oc3c2)n1 | 5.9 | 15.1 | -11.1 | -9.4 | 44.4* | -21.2 | 47.2* | 10.4
CCCCN(C(=O)COC(=O)c1ccc(C=O)cc1)c1c(N)n(CCC)c(=O)[nH]c1=O | · | 9.6 | · | · | · | · | · | ·
NC(=O)c1nn(-c2ccccc2)nc1NC(=O)Cn1nnc(-c2ccccc2)n1 | 13.6 | 1.5 | 16.2 | -2.5 | 45.9* | -2.7 | 23.7 | 2.2
CC(C)Cn1c(N)c(C(=O)COC(=O)c2ccc3c(c2)OCCO3)c(=O)n(C)c1=O | 0.0 | -2.0 | -7.5 | -19.8 | 28.5* | -25.7 | 31.9* | 4.6
O=S(=O)(NCc1ccccc1)c1ccc(S(=O)(=O)N(Cc2cccs2)CC2CCCO2)cc1 (centres undefined) | 2.7 | 16.5 | -1.2 | 0.0 | 34.5* | -4.1 | 27.2 | 20.4
CCOC(=O)c1oc2ccccc2c1NC(=O)c1ccc(S(=O)(=O)N2CCCC2)cc1 | 7.2 | -8.1 | 2.9 | -2.0 | 36.6* | -2.4 | 46.6* | 0.4
O=C(O)C(c1ccccc1)N1C(=O)/C(=C\c2ccc(-c3ccc(Br)cc3)o2)SC1=S (centres undefined) | · | · | 7.1 | -1.7 | · | · | · | ·
O=C(NCCCN1CCOCC1)c1cc(-c2ccccc2)nc2ccccc12 | 0.9 | 1.5 | · | · | 1.6 | · | · | ·
C#CCOCCOCCOCCNc1nc(N2CCN(C(=O)[C@H](CCCCN)n3cc([C@@H](N)CO)nn3)CC2)nc(N2CCN(C(=O)[C@H](Cc3cc4ccccc4[nH]3)n3cc([C@@H](N)CC(C)C)nn3)CC2)n1 | -20.5 | -1.3 | -63.7 | 1.9 | 9.8 | 0.3 | · | ·
SMILES | core dimer inh | ZTA counter | NS3 helicase inh | GPR7 antag | EBNA-1 inh | EBV gp42 inh | EBNA-1 inh conf | ZTA DNA inh trip
CCOc1ccc(Cn2ccnc2)cc1[N+](=O)[O-] | 0.0 | -16.0 | 1.6 | -3.4 | 0.3 | 6.2 | · | ·
CCOc1ccc(NC(=O)CCC(=O)NNC(=O)COc2ccc(C)cc2Br)cc1 | 7.8 | 10.6 | -31.8 | -22.9 | 50.5* | · | 99.3* | 10.6
CCOC(=O)c1[nH]c2ccccc2c1NC(=O)c1ccc2c(c1)OCO2 | 2.4 | 3.5 | 2.6 | -14.9 | 31.9* | 9.6 | 19.5 | -10.4
COc1ccccc1NC(=O)C1Cc2ccccc2CN1C(=O)c1ccco1 (centres undefined) | 21.1 | 2.5 | 7.7 | -2.5 | 12.0 | · | · | ·
CC(=O)c1ccc(N2CCN(C(=S)Nc3ccccc3)CC2)cc1 | 4.0 | -3.8 | 0.8 | 8.2 | -12.8 | 5.6 | · | ·
COC(OC)c1ccc(C#N)c(=O)[nH]1 | -14.8 | -6.3 | 11.4 | -3.3 | 2.1 | -2.5 | · | ·
O=C(CCSc1nc2ccccc2s1)N/N=C/c1c(O)ccc2ccccc12 | 36.0 | 21.5 | 10.2 | -0.9 | 48.5* | -119.5 | 5.7 | 8.0
O=C(COC(=O)c1cc(Cl)ccc1Cl)Nc1ccc2[nH]c(=O)[nH]c2c1 | -2.7 | -7.4 | · | · | 85.3* | · | 28.4* | 2.7
O=C(Nc1ccc(N2CCN(c3ccc(C(F)(F)F)cn3)CC2)nc1)c1cccs1 | 3.8 | 1.7 | 0.1 | -17.9 | 39.2* | -27.1 | 14.3 | -2.9
COc1ccc(CCC(=O)N2CCN(c3ccc([N+](=O)[O-])cc3)CC2)cc1OC | 4.8 | -4.0 | -6.3 | 32.6 | -0.3 | · | · | ·
Cn1cnnc1SCc1ccccc1 | 0.6 | -0.1 | 18.6 | -0.5 | 4.5 | -3.7 | · | ·
O=c1cc(-c2ccc(O)c(-c3c(O)cc(O)c4c(=O)cc(-c5ccc(O)cc5)oc34)c2)oc2cc(O)cc(O)c12 | 2.6 | 2.5 | 4.8 | -0.5 | 33.6* | 7.1 | 29.2* | 19.9
CCN(c1ccccc1)S(=O)(=O)c1cc([N+](=O)[O-])ccc1N | 0.4 | 1.8 | -1.6 | -6.2 | -5.8 | -4.3 | · | ·
O=C(COC(=O)c1cccnc1Cl)NCc1ccco1 | -1.0 | -11.8 | -3.4 | -8.5 | -9.8 | 1.7 | · | ·
CCOc1ccc(NC(=O)CN(C)C(=O)/C=C/c2ccc(S(=O)(=O)N3CCCCCC3)cc2)cc1OCC | 6.5 | -0.9 | · | · | 32.5* | · | 14.4 | 3.8
CC(C)(C)NCCOCCOc1ccc(Cl)cc1C(C)(C)C | -9.2 | -8.7 | -37.8 | 8.6 | 8.4 | -9.1 | · | ·
